In ChEMBL document CHEMBL1914456, “Design, synthesis and biological evaluation of mannosyl triazoles as FimH antagonists” (Bioorg Med Chem, 2011):
pIC50: −log10 of the molar value. ≈ marks a conversion by molar mass, not a printed value.

Experiments:
[1] = Thermodynamic solubility of the compound at pH 6.5 after 24 hrs by shake flask method using LC-MS analysis; format: physicochemical; details: buffer, read-out: Therm_solubility
Procedure, shortened: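 1 mg solid shaken in 250 µL 50 mM phosphate buffer, pH 6.5: sonicated 15 min, shaken at 600 rpm and 25 °C for 2 h, then left 24 h. pH measured, then filtered by centrifugation. Filtrate diluted and quantified by LC-MS against a six-point calibration from 0.1 to 10 µg/mL.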

[2] = target: Type 1 fimbrin D-mannose specific adhesin (Escherichia coli K-12) (UniProt P08191); experiment: Ratio of compound IC50 to n-heptyl alpha-D-mannopyranoside IC50 for Escherichia coli recombinant C-terminal 6His-tagged FimH-CRD with a C-terminal thrombin cleavage site expressed in Escherichia coli HM125 assessed as inhibition of streptavidin-horseradish peroxidase conjugated TM-PAA polymer binding after 3 hrs by spectrophotometry
Procedure, shortened: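 FimH-CRD-Th-6His from E. coli HM125, purified on Ni-NTA, coated at 10 µg/mL in assay buffer (20 mM HEPES, 150 mM NaCl, 1 mM CaCl2, pH 7.4) overnight at 4 °C. Wells blocked with 3% BSA for 2 h at 4 °C. Four-fold serial dilutions of compound in buffer with 5% DMSO were added with streptavidin-peroxidase-coupled TM-PAA polymer (0.5 µg/mL). Plates were incubated 3 h at 25 °C, 350 rpm. ABTS was developed 4 min, stopped with 2% oxalic acid, and read at 415 nm. Each compound was run in duplicate and repeated at least twice. IC50 is the concentration that halves maximal specific TM-PAA binding. rIC50 is compound IC50 divided by the IC50 of n-heptyl α-D-mannopyranoside run on the same plate.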

[3] = target: Type 1 fimbrin D-mannose specific adhesin (Escherichia coli K-12, UniProt P08191); experiment: Antagonist activity at Escherichia coli recombinant C-terminal 6His-tagged FimH-CRD with a C-terminal thrombin cleavage site expressed in Escherichia coli HM125 assessed as inhibition of streptavidin-horseradish peroxidase conjugated TM-PAA polymer binding after 3 hrs by spectrophotometry
Procedure, shortened: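 Plates coated overnight at 4 °C with 10 µg/mL FimH-CRD-Th-6His in 20 mM HEPES, 150 mM NaCl, 1 mM CaCl2, pH 7.4, then blocked with 3% BSA for 2 h at 4 °C. Fourfold serial dilutions in buffer with 5% DMSO plus 0.5 µg/mL streptavidin-peroxidase TM-PAA polymer, 3 h at 25 °C. ABTS for 4 min, stopped with oxalic acid, OD 415 nm. Duplicates, repeated at least twice; n-heptyl α-D-mannoside on each plate; IC50 from curve fit.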

[4] = Permeability of the compound assessed as membrane retention at pH 5 to 7.4 after 16 hrs by PAMPA assay; format: ADME; details: pH 5, 16 h
Procedure, shortened: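 PAMPA sandwich: donor wells with compound solution, acceptor filter impregnated with GIT-0 lipid and filled with acceptor sink buffer. Incubated undisturbed for 16 h. Donor and acceptor samples quantified by UV spectroscopy and LC-MS; log Pe and membrane retention calculated from these.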

[5] = Octanol-phosphate buffer distribution coefficient, log D of the compound at pH 7.4 after 2 hrs by shake flask method using LC-MS analysis; format: physicochemical
Procedure, shortened: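 Miniaturized shake flask. Phosphate buffer (0.1 M, pH 7.4) and 1-octanol mutually saturated. Analyte at 1 µM in buffer, overlaid with octanol at two volume ratios chosen by ALOGPS-predicted logP, three determinations per ratio.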

[6] = Antagonist activity at Escherichia coli […] FimH assessed as disaggregation of microorganism from guinea pig erythrocytes measured for 1400 secs by aggregometry; format: functional; details: for pIC50: read-out: IC50
Procedure, shortened: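 E. coli UTI89 and guinea pig erythrocytes (separated on Histopaque), each adjusted to OD600 of 4 (1.9 × 10⁸ CFU/mL and 2.2 × 10⁶ cells/mL). Aggregation read as optical density at 740 nm, 37 °C, stirring at 1000 rpm. Instrument calibrated with protein-poor plasma in PBS as 100% and protein-rich plasma with erythrocytes as 0%. Triplicates; IC50 from area under the disaggregation curve.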

Escherichia coli = experiment: Ratio of compound IC50 to n-heptyl alpha-D-mannopyranoside IC50 for Escherichia coli […] FimH assessed as disaggregation of microorganism from guinea pig erythrocytes measured for 1400 secs by aggregometry

Type 1 fimbrin D-mannose specific adhesin (Escherichia coli K-12), sequence (P08191 whole entry): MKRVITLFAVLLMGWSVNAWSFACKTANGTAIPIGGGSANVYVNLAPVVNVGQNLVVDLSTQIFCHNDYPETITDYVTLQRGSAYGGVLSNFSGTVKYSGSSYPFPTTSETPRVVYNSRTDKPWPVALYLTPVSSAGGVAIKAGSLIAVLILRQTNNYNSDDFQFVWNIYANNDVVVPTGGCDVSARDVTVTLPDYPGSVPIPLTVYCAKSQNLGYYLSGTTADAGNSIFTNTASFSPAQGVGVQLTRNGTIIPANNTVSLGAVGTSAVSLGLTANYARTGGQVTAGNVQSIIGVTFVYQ
Type 1 fimbrin D-mannose specific adhesin, sequence (P08191 whole entry): as above

OC[C@H]1O[C@H](Cn2cc(-c3cccc(Cl)c3)nn2)[C@@H](O)[C@@H](O)[C@@H]1O
solubility thermodynamic at 24 h [1]: > 3000 µg/mL | Ratio IC50 [2]: 9.7 | pIC50 [3]: 6.19 | R% [4]: impermeable | logD at 2 h [5]: 0.68

OC[C@H]1O[C@H](n2cc(COc3ccccc3)nn2)[C@@H](O)[C@@H](O)[C@@H]1O
solubility thermodynamic at 24 h [1]: > 3000 µg/mL | Ratio IC50 [2]: 7.5 | pIC50 [3]: 6.31 | R% [4]: 5.5% | logD at 2 h [5]: -0.18

OC[C@H]1O[C@H](OCc2cn(-c3cccc(F)c3)nn2)[C@@H](O)[C@@H](O)[C@@H]1O
solubility thermodynamic at 24 h [1]: > 3000 µg/mL | Ratio IC50 [2]: 5.3 | pIC50 [3]: 6.46 | R% [4]: 5.4% | logD at 2 h [5]: 0.18

O=C([O-])c1cncc(-n2cc(CO[C@H]3O[C@H](CO)[C@@H](O)[C@H](O)[C@@H]3O)nn2)c1.[Na+]
solubility thermodynamic at 24 h [1]: > 3000 µg/mL | Ratio IC50 [2]: 2.6 | pIC50 [3]: 6.77

OC[C@H]1O[C@H](n2cc(-c3cccc(Cl)c3)nn2)[C@@H](O)[C@@H](O)[C@@H]1O
solubility thermodynamic at 24 h [1]: 705 µg/mL (≈ 2.06 mM) | Ratio IC50 [2]: 5.1 | pIC50 [3]: 6.48 | R% [4]: 13.2% | logD at 2 h [5]: 1.22

OC[C@H]1O[C@H](OCCc2cn(-c3ccc(F)cc3)nn2)[C@@H](O)[C@@H](O)[C@@H]1O
solubility thermodynamic at 24 h [1]: > 3000 µg/mL | Ratio IC50 [2]: 3 | pIC50 [3]: 6.71 | pIC50 [6]: 3.67 | R% [4]: 4% | Ratio IC50 (Escherichia coli): 2.8 | logD at 2 h [5]: -0.21

Cc1ccc(-c2cn([C@H]3O[C@H](CO)[C@@H](O)[C@H](O)[C@@H]3O)nn2)cc1
solubility thermodynamic at 24 h [1]: 445 µg/mL (≈ 1.38 mM) | Ratio IC50 [2]: 3.8 | pIC50 [3]: 6.61 | pIC50 [6]: 3.54 | R% [4]: 11.5% | Ratio IC50 (Escherichia coli): 3.7 | logD at 2 h [5]: 0.91

O=[N+]([O-])c1ccc(-n2cc(CCO[C@H]3O[C@H](CO)[C@@H](O)[C@H](O)[C@@H]3O)nn2)cc1
solubility thermodynamic at 24 h [1]: > 3000 µg/mL | Ratio IC50 [2]: 1.7 | pIC50 [3]: 6.95 | R% [4]: 2.9% | logD at 2 h [5]: -0.3

OC[C@H]1O[C@H](OCc2cn(C34CC5CC(CC(C5)C3)C4)nn2)[C@@H](O)[C@@H](O)[C@@H]1O
solubility thermodynamic at 24 h [1]: > 3000 µg/mL | Ratio IC50 [2]: 2.1 | pIC50 [3]: 6.87 | R% [4]: 9.8% | logD at 2 h [5]: 0.07

OC[C@H]1O[C@H](Cn2cc(-c3ccccc3)nn2)[C@@H](O)[C@@H](O)[C@@H]1O
solubility thermodynamic at 24 h [1]: > 3000 µg/mL | Ratio IC50 [2]: 8.5 | pIC50 [3]: 6.25 | R% [4]: 7.8% | logD at 2 h [5]: -0.36

Nc1ccc(-n2cc(CO[C@H]3O[C@H](CO)[C@@H](O)[C@H](O)[C@@H]3O)nn2)cc1
solubility thermodynamic at 24 h [1]: > 2000 µg/mL | Ratio IC50 [2]: 6.4 | pIC50 [3]: 6.38 | pIC50 [6]: 3.52 | R% [4]: 4% | Ratio IC50 (Escherichia coli): 3.9 | logD at 2 h [5]: 0.2

OC[C@H]1O[C@H](OCc2cn(-c3ccc(F)cc3)nn2)[C@@H](O)[C@@H](O)[C@@H]1O
solubility thermodynamic at 24 h [1]: > 3000 µg/mL | Ratio IC50 [2]: 11.9 | pIC50 [3]: 6.11 | R% [4]: 4.6% | logD at 2 h [5]: -0.15

COc1cccc(Cn2cc(CO[C@H]3O[C@H](CO)[C@@H](O)[C@H](O)[C@@H]3O)nn2)c1
solubility thermodynamic at 24 h [1]: > 3000 µg/mL | Ratio IC50 [2]: 6.9 | pIC50 [3]: 6.34 | R% [4]: 4% | logD at 2 h [5]: -0.38

OC[C@H]1O[C@H](Cn2cc(-c3cccnc3)nn2)[C@@H](O)[C@@H](O)[C@@H]1O
solubility thermodynamic at 24 h [1]: 1880 µg/mL (≈ 5.82 mM) | Ratio IC50 [2]: 5.1 | pIC50 [3]: 6.48 | IC50 [6]: Not Active | R% [4]: impermeable | logD at 2 h [5]: < -1.5

Cc1ccc(-c2cn(C[C@H]3O[C@H](CO)[C@@H](O)[C@H](O)[C@@H]3O)nn2)cc1
solubility thermodynamic at 24 h [1]: 1490 µg/mL (≈ 4.44 mM) | Ratio IC50 [2]: 8.6 | pIC50 [3]: 6.25 | R% [4]: 6.3% | logD at 2 h [5]: 0.23
